{
  "source": "paper PMC4152746",
  "about": "(Cell Research, 2014)",
  "molecules": {"B1": {"name": "HER2 pY1248 phospho-peptide (Ac-ENPEpY1248LGLD-NH2) (peptide)", "peptide": "Ac-ENPE[pY]LGLD-NH2", "SMILES": "CC(=O)N[C@@H](CCC(=O)O)C(=O)N[C@@H](CC(N)=O)C(=O)N1CCC[C@H]1C(=O)N[C@@H](CCC(=O)O)C(=O)N[C@@H](Cc1ccc(OP(=O)(O)O)cc1)C(=O)N[C@@H](CC(C)C)C(=O)NCC(=O)N[C@@H](CC(C)C)C(=O)N[C@@H](CC(=O)O)C(N)=O"}, "B2": {"name": "HER2 pY1196 phospho-peptide (Ac-ENPEpY1196LTPQ-NH2) (peptide)", "peptide": "Ac-ENPE[pY]LTPQ-NH2", "SMILES": "CC(=O)N[C@@H](CCC(=O)O)C(=O)N[C@@H](CC(N)=O)C(=O)N1CCC[C@H]1C(=O)N[C@@H](CCC(=O)O)C(=O)N[C@@H](Cc1ccc(OP(=O)(O)O)cc1)C(=O)N[C@@H](CC(C)C)C(=O)N[C@H](C(=O)N1CCC[C@H]1C(=O)N[C@@H](CCC(N)=O)C(N)=O)[C@@H](C)O"}},
  "key": {"[1]": {"biological_target": "T1, PTPN18 (Homo sapiens, UniProt Q99952)", "T1 sequence (Q99952 6-300)": "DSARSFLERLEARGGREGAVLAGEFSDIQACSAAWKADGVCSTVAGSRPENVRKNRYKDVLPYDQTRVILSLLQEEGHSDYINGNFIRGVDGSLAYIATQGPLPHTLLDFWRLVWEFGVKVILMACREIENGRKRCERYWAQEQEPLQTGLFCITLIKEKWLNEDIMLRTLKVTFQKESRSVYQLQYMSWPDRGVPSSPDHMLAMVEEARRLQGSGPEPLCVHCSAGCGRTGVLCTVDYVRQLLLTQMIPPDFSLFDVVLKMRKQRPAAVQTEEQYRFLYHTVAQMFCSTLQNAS", "assay": "PTPN18-catalyzed hydrolysis of pY-containing peptides", "type": "biochemical", "details": "for Kcat/Km of PTPN18: calculated; for Kcat/Km of PTPN18 / Kcat for PTPN18 catalysis: range over the three peptides, pH 6.5, 37 °C, 10 nM PTPN18", "method_in_brief": "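Peptide dephosphorylation by the phosphatase, read by two methods: tyrosine fluorescence gain (excitation 280 nm, emission 305 nm) and an end-point inorganic phosphate assay at 620 nm. Conditions were 37 °C in 50 mM 3,3-dimethylglutarate pH 6.5, 1 mM DTT, 1 mM EDTA, ionic strength 0.15 M. Reactions started with enzyme at 10 nM final. Kinetics came from nonlinear least-squares regression.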"}, "[2]": {"test_system": "PTPN18 mutants V65A, V65I, P272M", "assay": "Catalytic activity of PTPN18 pY+1 pocket mutants towards HER2 phospho-peptides", "type": "biochemical, human", "details": "mutations V65A, V65I and P272M versus wild type", "method_in_brief": "(§1)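 Recombinant PTPN18 (wild type or mutant) hydrolysing pY-containing peptides at 37 °C in 50 mM 3,3-dimethylglutarate, pH 6.5, 1 mM DTT, 1 mM EDTA, ionic strength 0.15 M. Reactions are started by adding enzyme to 10 nM final. Read-out is tyrosine fluorescence (ex 280/em 305 nm) or inorganic-phosphate end-point at 620 nm. Kinetics are fitted by nonlinear least-squares regression.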"}, "[3]": {"test_system": "PTPN18 mutants R198A, R198E", "assay": "Catalytic activity of PTPN18 R198 mutants towards HER2 phospho-peptides", "type": "biochemical, human", "details": "R198 changed to Ala or Glu versus wild type", "method_in_brief": "as §1"}, "[4]": {"biological_target": "T1, PTPN18", "assay": "pNPP phosphatase assay", "type": "biochemical", "details": "PTPN18 versus PTP1B, DMG buffer, 37 °C"}, "[5]": {"test_system": "HER2 level in HepG2 cells", "assay": "EGF-induced HER2 degradation with proteasome inhibitor", "type": "cell-based", "details": "100 ng/ml EGF", "method_in_brief": "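HepG2 cells are transfected with control vector or PTPN18, preincubated with MG-132, then exposed to EGF for a time course. HER2 is detected by western blot with a specific antibody and quantified.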"}, "[6]": {"biological_target": "T2, PTPN18 V65A (UniProt Q99952 1-460, V65A)", "T2 sequence (looked up)": "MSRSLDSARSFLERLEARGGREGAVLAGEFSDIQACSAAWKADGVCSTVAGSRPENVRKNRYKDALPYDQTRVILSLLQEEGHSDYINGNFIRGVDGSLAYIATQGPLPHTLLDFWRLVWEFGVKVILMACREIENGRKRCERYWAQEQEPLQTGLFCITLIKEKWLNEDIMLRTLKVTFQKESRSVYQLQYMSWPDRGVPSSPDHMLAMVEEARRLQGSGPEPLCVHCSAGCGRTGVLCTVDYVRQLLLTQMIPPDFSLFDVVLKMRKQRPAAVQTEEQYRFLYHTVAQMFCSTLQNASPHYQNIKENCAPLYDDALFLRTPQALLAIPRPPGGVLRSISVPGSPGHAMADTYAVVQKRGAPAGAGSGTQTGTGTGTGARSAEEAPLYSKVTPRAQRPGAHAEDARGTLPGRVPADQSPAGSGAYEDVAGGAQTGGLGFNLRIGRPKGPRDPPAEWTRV", "assay": "cell-based or functional assay"}, "[7]": {"biological_target": "T3, PTPN18 P272M (UniProt Q99952 1-460, P272M)", "T3 sequence (looked up)": "T2 sequence (looked up) with A65V, P272M", "assay": "cell-based or functional assay"}, "[8]": {"biological_target": "T4, PTPN18 V65I (UniProt Q99952 1-460, V65I)", "T4 sequence (looked up)": "T2 sequence (looked up) with A65I", "assay": "cell-based or functional assay"}},
  "note": "Residue numbers refer to the chain shown, from its start. Where a SMILES comes first, the peptide text is derived from it. Where no end group is shown, it is not given here. [ ]: non-standard residue; d: D form. The star is where a group is joined. pY = N[C@@H](Cc1ccc(OP(=O)(O)O)cc1)C(=O)O; Cbz = O=C(OCc1ccccc1)*",
  "data": [
    {"molecule": "HER2 pY^1221pY^1222: HER2 doubly phosphorylated Y1221/Y1222 site phospho-peptide (FDNL[pY][pY]WDQD)", "values": [
      {"measurement": "PTPN18 activity towards the peptide (in words)", "setting": "[1]", "result": "very weak activity"}
    ]},
    {"molecule": "Ac-ENPE pY^1196 LTPQ-NH2 [HER2 pY^1196]", "values": [
      {"measurement": "Kcat/Km of PTPN18 relative to its Kcat/Km towards HER2 pY^1248", "setting": "[1]", "result": "approximately half"},
      {"measurement": "Kcat/Km of PTPN18", "setting": "[1]", "result": "400000 to 800000", "unit": "M⁻¹ s⁻¹"},
      {"measurement": "Kcat for PTPN18 catalysis", "setting": "[1]", "result": "4 to 11.2", "unit": "s⁻¹"},
      {"measurement": "Decrease of PTPN18 activity towards the peptide by mutation", "setting": "[2]", "result": "> 2", "unit": "fold"}
    ]},
    {"molecule": "PLQRpY^1112 SEDP [HER2 pY^1112]", "values": [
      {"measurement": "Kcat/Km of PTPN18", "setting": "[1]", "result": "400000 to 800000", "unit": "M⁻¹ s⁻¹"},
      {"measurement": "Kcat for PTPN18 catalysis", "setting": "[1]", "result": "4 to 11.2", "unit": "s⁻¹"},
      {"measurement": "Decrease of PTPN18 activity towards the peptide by mutation", "setting": "[3]", "result": "2-3 fold"}
    ]},
    {"molecule": "Ac-ENPEpY^1248 LGLD-NH2 [HER2 pY^1248]", "values": [
      {"measurement": "Kcat/Km of PTPN18", "setting": "[1]", "result": "400000 to 800000", "unit": "M⁻¹ s⁻¹"},
      {"measurement": "Kcat for PTPN18 catalysis", "setting": "[1]", "result": "4 to 11.2", "unit": "s⁻¹"},
      {"measurement": "Decrease of PTPN18 activity towards the peptide by mutation", "setting": "[3]", "result": "2-3 fold"},
      {"measurement": "Decrease of PTPN18 activity towards the peptide by mutation", "setting": "[2]", "result": "> 2", "unit": "fold"}
    ]},
    {"molecule": "O=[N+]([O-])c1ccc(OP(=O)(O)O)cc1", "note": "[pNPP, para-nitrophenyl phosphate]", "values": [
      {"measurement": "Kcat/Km of PTPN18 lower than that of PTP1B", "setting": "[4]", "result": 2000, "unit": "fold"}
    ]},
    {"molecule": "CC(C)C[C@@H](C=O)NC(=O)[C@H](CC(C)C)NC(=O)[C@H](CC(C)C)NC(=O)OCc1ccccc1", "note": "[MG132] (Cbz-Leu-Leu-Leu-aldehyde)", "values": [
      {"measurement": "Effect on PTPN18-overexpression-promoted HER2 degradation", "setting": "[5]; HepG2 cells transfected with PTPN18, 5 μM MG-132 for 16 h", "result": "almost abolished"},
      {"measurement": "Endogenous HER2 expression level", "setting": "[5]; HepG2 cells, 5 μM MG-132 preincubated for 16 h", "result": "significantly increased"}
    ]},
    {"molecule": "B1", "values": [
      {"measurement": "decrease of PTPN18 activity towards the peptide (Figure 6B)", "setting": "[6]", "result": "> 2", "unit": "fold"},
      {"measurement": "decrease of PTPN18 activity towards the peptide (Figure 6B)", "setting": "[7]", "result": "> 2", "unit": "fold"},
      {"measurement": "decrease of PTPN18 activity towards the peptide (Figure 6B)", "setting": "[8]", "result": "> 2", "unit": "fold"}
    ]},
    {"molecule": "B2", "values": [
      {"measurement": "decrease of PTPN18 activity towards the peptide (Figure 6B)", "setting": "[6]", "result": "> 2", "unit": "fold"},
      {"measurement": "decrease of PTPN18 activity towards the peptide (Figure 6B)", "setting": "[7]", "result": "> 2", "unit": "fold"},
      {"measurement": "decrease of PTPN18 activity towards the peptide (Figure 6B)", "setting": "[8]", "result": "> 2", "unit": "fold"}
    ]}
  ]
}
